Results taken from ChEMBL document CHEMBL1156229, “Pharmacophore development and application toward the identification of novel, small-molecule autotaxin inhibitors” (J Med Chem, 2010).

Experiments:
[1] = biological target: T1, Autotaxin (Homo sapiens, UniProt Q13822); experiment: Inhibition of human recombinant C-terminal FLAG-tagged autotaxin expressed in baculovirus-infected Sf9 cells assessed as FS-3 hydrolysis at 10 uM relative to control
Method in brief: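 Single-dose screen: inhibitor 10 μM final, purified recombinant human ATX 8.3 nM, FS-3 1 μM, fatty acid free BSA 30 μM in Tris pH 8 buffer (1 mM MgCl2, 1 mM CaCl2, 3 mM KCl, 140 mM NaCl), 37 °C. Fluorescence (ex 485/em 538) read every 2 min; percent activity vs vehicle after no-ATX subtraction at 1 h; mean ± SD of three wells.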

[2] = biological target: T1, Autotaxin; experiment: Inhibition of human recombinant C-terminal FLAG-tagged autotaxin expressed in baculovirus-infected Sf9 cells assessed as FS-3 hydrolysis
Method in brief: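 Dose response: final inhibitor 30, 10, 3, 1, 0.3, 0.1, 0.03 μM, plus 0.01 and 0.003 μM for some compounds; purified human ATX 8.3 nM, 1 μM FS-3, 30 μM fatty acid free BSA, Tris pH 8 buffer, 37 °C. Fluorescence ex 485/em 538 every 2 min; percent activity vs vehicle at 1 h after no-ATX background subtraction; mean of three wells.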

| Compound | inhibition [1] | IC50 [2] | IC50 ([2]; sf9) |
| --- | --- | --- | --- |
| COc1ccccc1/N=N/c1c(S(=O)(=O)O)cc2cc(NC(=O)Nc3ccc4c(O)c(/N=N/c5c(N)ccc6cc(S(=O)(=O)O)ccc56)c(S(=O)(=O)O)cc4c3)ccc2c1O | 84% | 11.6 µM | – |
| CC(=O)Nc1cc(/N=N/c2ccc(NC(=O)c3ccc(N)cc3)cc2C)c(S(=O)(=O)O)cc1/N=N/c1ccc(/N=N/c2ccc(S(=O)(=O)O)cc2)cc1 | 74% | 5.4 µM | – |
| COc1cc(/N=N/c2ccc3cc(S(=O)(=O)O)cc(S(=O)(=O)O)c3c2)ccc1/N=N/c1ccc(NC(=O)c2ccc(NC(=O)c3ccccc3)cc2)cc1C | 77% | 1.7 µM | – |
| CC(=O)Nc1ccc(/C=C/c2ccc(NC(=O)Nc3ccc(/C=C/c4ccc(NC(C)=O)cc4S(=O)(=O)O)c(S(=O)(=O)O)c3)cc2S(=O)(=O)O)c(S(=O)(=O)O)c1 | 49% | 23 µM | – |
| Cc1c(N)cc(S(=O)(=O)O)c(/N=N/c2ccc(-c3ccc(/N=N/c4c(S(=O)(=O)O)cc5cc(S(=O)(=O)O)c(/N=N/c6cccc([N+](=O)[O-])c6)c(N)c5c4O)cc3)cc2)c1N | 68% | 5.9 µM | – |
| Nc1ccc2cc(S(=O)(=O)O)c(/N=N/c3ccc(-c4ccc(/N=N/c5c(S(=O)(=O)O)cc6cc(S(=O)(=O)O)c(/N=N/c7cccc([N+](=O)[O-])c7)c(N)c6c5O)cc4)cc3)c(O)c2c1 | 65% | 28.1 µM | – |
| Cc1ccc(C)c(/N=N/c2c(S(=O)(=O)O)cc3cc(NC(=O)Nc4ccc5c(O)c(/N=N/c6ccc7cc(S(=O)(=O)O)ccc7c6)c(S(=O)(=O)O)cc5c4)ccc3c2O)c1 | 65% | 15.5 µM | – |
| COc1cc(/N=N/c2c(S(=O)(=O)O)cc3cc(NC(=O)Nc4ccc5c(O)c(/N=N/c6ccc7cc(S(=O)(=O)O)ccc7c6)c(S(=O)(=O)O)cc5c4)ccc3c2O)c(C)cc1N | 70% | 13.8 µM | – |
| O=C(Nc1ccc2c(O)c(/N=N/c3ccccc3)c(S(=O)(=O)O)cc2c1)Nc1ccc2c(O)c(/N=N/c3ccc4cc(S(=O)(=O)O)ccc4c3)c(S(=O)(=O)O)cc2c1 | 61% | 19.1 µM | – |
| COc1cc(NC(=O)c2ccc(NC(=O)c3ccc(N)cc3)cc2)c(OC)cc1/N=N/c1cc(C)c(/N=N/c2cc(S(=O)(=O)O)c3cccc(S(=O)(=O)O)c3c2)cc1C | 53% | 7.6 µM | – |
| Nc1c(/N=N/c2ccc(-c3ccc(/N=N/c4c(S(=O)(=O)O)cc5cc(S(=O)(=O)O)c(/N=N/c6ccccc6)c(O)c5c4N)cc3)cc2)ccc2c(S(=O)(=O)O)cccc12 | 75% | 2.42 µM | – |
| Cc1cc(/C(=C2C=C/C(=N\c3ccc(S(=O)(=O)O)cc3)C=C\2)c2ccc(Nc3ccc(S(=O)(=O)O)cc3)cc2)cc(S(=O)(=O)O)c1N | 55% | 8.7 µM | – |
| Cc1ccc(Nc2cccc3c2C(=O)c2cccc(Nc4ccc(C)cc4S(=O)(=O)O)c2C3=O)c(S(=O)(=O)O)c1 | 6% | – | – |
| O=S(=O)(O)c1ccc(-c2c3nc(c(-c4ccc(S(=O)(=O)O)cc4)c4ccc([nH]4)c(-c4ccc(S(=O)(=O)O)cc4)c4ccc([nH]4)c(-c4ccc(S(=O)(=O)O)cc4)c4nc2C=C4)C=C3)cc1 [TETRAPHENYLPORPHINE TETRASULFONIC ACID] | 61% | – | 7.8 µM |
| Nc1c(S(=O)(=O)O)cc2cc(S(=O)(=O)O)ccc2c1/N=N/c1ccc(-c2ccc(/N=N/c3c(N)c(S(=O)(=O)O)cc4cc(S(=O)(=O)O)ccc34)c(S(=O)(=O)O)c2)cc1 | 51% | 12.6 µM | – |
| O=C1/C(=C2\Nc3ccc(S(=O)(=O)O)cc3C2=O)Nc2ccc(S(=O)(=O)O)cc21 | 12% | – | – |
| Nc1ccc(C(=O)Nc2ccc(NC(=O)Nc3ccc(NC(=O)c4ccc(N)cc4)c(S(=O)(=O)O)c3)cc2S(=O)(=O)O)cc1 | 12% | – | – |
| Nc1c(S(=O)(=O)O)cc(Nc2cccc(S(=O)(=O)/C=C/S(=O)(=O)O)c2)c2c1C(=O)c1ccccc1C2=O | 43% | – | – |
| O=C(Nc1ccc(/C=C/c2ccc(NC(=O)c3cc(S(=O)(=O)O)c4cccnc4c3O)cc2S(=O)(=O)O)c(S(=O)(=O)O)c1)c1cc(S(=O)(=O)O)c2cccnc2c1O | 53% | 7.4 µM | – |
| O=C(Nc1cc(O)ccc1Oc1cc(O)c(O)cc1S(=O)(=O)O)Nc1cc(O)ccc1Oc1cc(O)c(O)cc1S(=O)(=O)O | 0% | – | – |
| Nc1ccc2c(O)c(/N=N/c3ccc(-c4ccc(/N=N/c5c(S(=O)(=O)O)cc6cc(S(=O)(=O)O)c(/N=N/c7cc(O)ccc7O)c(N)c6c5O)cc4)cc3)c(S(=O)(=O)O)cc2c1 | 1% | – | – |
| Nc1ccc2cc(S(=O)(=O)O)cc(O)c2c1/N=N/c1ccc(NC(=O)c2ccc(C(=O)Nc3ccc(/N=N/c4c(N)ccc5cc(S(=O)(=O)O)cc(O)c45)c(S(=O)(=O)O)c3)cc2)cc1S(=O)(=O)O | 52% | 9.8 µM | – |
| NC(Cc1ccc(O)cc1)C(=O)NCCS(=O)(=O)O (stereo not given) | 1% | – | – |
| O=C(Nc1ccc(C(=O)Nc2ccc3c(O)cc(S(=O)(=O)O)cc3c2)cc1)c1ccccc1 | 21% | – | – |
| O=C(O)c1cc(O)c(O)c(OC(=O)c2cc(O)c(O)c(O)c2CNc2ccc3cc(S(=O)(=O)O)cc(S(=O)(=O)O)c3c2)c1 | 2% | – | – |
| O=C(Nc1cccc(C(=O)Nc2ccc3cc(S(=O)(=O)O)cc(S(=O)(=O)O)c3c2)c1)Nc1cccc(C(=O)Nc2ccc3cc(S(=O)(=O)O)cc(S(=O)(=O)O)c3c2)c1 | 29% | – | – |
| Nc1ccc(NC(=O)c2ccc(C(=O)Nc3ccc4c(O)cc(S(=O)(=O)O)cc4c3)cc2)cc1 | 20% | – | – |

| Compound | inhibition [1] | IC50 [2] | IC50 ([2]; sf9) |
| --- | --- | --- | --- |
| O=C(Nc1ccc2cc(S(=O)(=O)O)ccc2c1)c1ccc([N+](=O)[O-])cc1 | -1% | – | – |
| CCCCc1ccc(Nc2ccc(Nc3ccc(CCCC)cc3S(=O)(=O)O)c3c2C(=O)c2ccccc2C3=O)c(S(=O)(=O)O)c1 | 8% | – | – |
| COc1ccc(NS(=O)(=O)c2ccc(NC(CNC(C)S(=O)(=O)O)S(=O)(=O)O)cc2)cc1 (stereo not given) | 4% | – | – |
| Cc1ccc(Nc2ccc(Nc3ccc(C)cc3S(=O)(=O)O)c3c2C(=O)c2ccccc2C3=O)c(S(=O)(=O)O)c1 | 8% | – | – |
| Cc1cc(C)c(S(=O)(=O)O)c(C)c1Nc1ccc(Nc2c(C)cc(C)c(S(=O)(=O)O)c2C)c2c1C(=O)c1ccccc1C2=O | 13% | – | – |
| O=C(CC(C(=O)O)S(=O)(=O)O)Nc1ccc(S(=O)(=O)c2ccc(NC(=O)CC(C(=O)O)S(=O)(=O)O)cc2)cc1 (stereo not given) | 1% | – | – |
| O=S(=O)(O)c1ccccc1/C=N/NC(=S)N/N=C/c1ccccc1S(=O)(=O)O | 1% | – | – |
| O=C(Nc1cccc(C(=O)Nc2ccc(S(=O)(=O)O)c3cc(S(=O)(=O)O)cc(S(=O)(=O)O)c23)c1)Nc1cccc(C(=O)Nc2cccc3c(S(=O)(=O)O)c(S(=O)(=O)O)cc(S(=O)(=O)O)c23)c1 | 27% | – | – |
| Nc1cccc(/N=N/c2c(S(=O)(=O)O)cc3cc(NC(=O)Nc4ccc5c(O)c(/N=N/c6cccc(N)c6)c(S(=O)(=O)O)cc5c4)ccc3c2O)c1 | 32% | – | – |
| COc1cc(/N=N/c2c(C)cc(C)cc2S(=O)(=O)O)c(C)cc1/N=N/c1c(S(=O)(=O)O)cc2cc(Nc3ccccc3)ccc2c1O | 2% | – | – |
| Nc1ccc2cc(S(=O)(=O)O)cc(O)c2c1/N=N/c1ccc(NC(=O)Nc2ccc(/N=N/c3c(N)ccc4cc(S(=O)(=O)O)cc(O)c34)c(S(=O)(=O)O)c2)cc1S(=O)(=O)O | 22% | – | – |
| Cc1cc(C(O)(c2ccc(Nc3ccccc3)cc2)c2ccc(Nc3ccc(S(=O)(=O)O)cc3)cc2)ccc1N (stereo not given) | 65% | – | – |
| CC(=O)Nc1ccc(/N=N/c2c(S(=O)(=O)O)cc3cc(NC(=O)Nc4ccc5c(O)c(/N=N/c6ccccc6)c(S(=O)(=O)O)cc5c4)ccc3c2O)cc1 | 17% | – | – |
| Nc1cc(N)c(/N=N/c2cccc3c(S(=O)(=O)O)cccc23)cc1/N=N/c1cc([N+](=O)[O-])ccc1O | 19% | – | – |
| Cc1ccc(C(=O)Nc2ccc(S(=O)(=O)O)c3cc(S(=O)(=O)O)cc(S(=O)(=O)O)c23)cc1NC(=O)c1cccc(NC(=O)Nc2cccc(C(=O)Nc3cc(C(=O)Nc4ccc(S(=O)(=O)O)c5cc(S(=O)(=O)O)cc(S(=O)(=O)O)c45)ccc3C)c2)c1 | 27% | – | – |
| Nc1ccc(C(=O)Nc2ccc(C(=O)Nc3ccc4cc(S(=O)(=O)O)cc(S(=O)(=O)O)c4c3)cc2)cc1 | 5% | – | – |
| COc1cc(/N=N/c2cccc(S(=O)(=O)O)c2)ccc1NC(=O)Nc1ccc(/N=N/c2ccc(O)c(C(=O)O)c2)cc1 | 21% | – | – |
| O=C1Nc2ccc(S(=O)(=O)O)cc2/C1=N/Nc1ccccc1[N+](=O)[O-] | 8% | – | – |
| Cc1cc(C)c(/N=N/c2cc(C)c(/N=N/c3c(S(=O)(=O)O)cc4cc(Nc5ccccc5)ccc4c3O)cc2C)c(S(=O)(=O)O)c1 | 27% | – | – |
| O=C(Nc1ccc2c(O)cc(S(=O)(=O)O)cc2c1)Nc1ccc2c(O)c(/N=N/c3ccc4cc(S(=O)(=O)O)ccc4c3)c(S(=O)(=O)O)cc2c1 | 36% | – | – |
| Cc1[nH]n(-c2cc(S(=O)(=O)O)ccc2O)c(=O)c1/N=N/c1c(NC(=O)c2ccc(N)cc2)ccc2cc(S(=O)(=O)O)ccc12 | 49% | – | – |
| O=C(Nc1ccc2c(O)cc(S(=O)(=O)O)cc2c1)Nc1ccc2c(O)cc(S(=O)(=O)O)cc2c1 | 11% | – | – |
| O=C(Nc1ccc(S(=O)(=O)c2ccc(NC(=O)Nc3ccc4cc(S(=O)(=O)O)ccc4c3)cc2)cc1)Nc1ccc2cc(S(=O)(=O)O)ccc2c1 | 43% | – | – |
| COc1cc(S(=O)(=O)O)ccc1/N=N/C(=N\Nc1ccc(S(=O)(=O)O)cc1OC)C(N)=O | -1% | – | – |
| COc1ccc(/C=N/NC(=O)C(=O)N/N=C/c2ccc(OC)c(S(=O)(=O)O)c2)cc1S(=O)(=O)O | 0% | – | – |
| COc1ccc(/C=N/NC(=N)C(=N)N/N=C/c2ccc(OC)c(S(=O)(=O)O)c2)cc1S(=O)(=O)O | 8% | – | – |
| COc1ccc(/C=N/NC(=O)N/N=C/c2ccc(OC)c(S(=O)(=O)O)c2)cc1S(=O)(=O)O | 2% | – | – |
